Results filed as inconclusive are left out.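 Rule for the calls, unless noted: active = RAM network inhibition above 8.4% in each of two replicates, 3 SD over the compound average; inconclusive = above 8.4% inhibition in only one replicate; inactive = 8.4% inhibition or less in each replicate.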
Columns and labels:
[1] = OD615 S. cerevisiae growth inhibition, permissive medium, pilot counter-assay, permissive growth control for S. cerevisiae lifespan shortening project (AID 705;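 active = growth inhibition above 25% in both replicates, a cutoff set 3 SD above the mean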); conditions: OD615, 24 h, at 10 µM, hits give high values
Outline: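 System: S. cerevisiae with engineered DeaD lifespan system / Measured by: absorbance (optical density) at 615 nm / Read-out: reduction in yeast growth (OD615) / Times: 4 h cell pre-growth, 24 h exposure at 30 °C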

[2] = Restrictive medium S. cerevisiae growth inhibition, OD615, pilot screen of yeast lifespan reduction project, restrictive growth control (AID 706;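 active = growth inhibition above a set limit, 3 SD over mean compound inhibition, in both replicates, cut at about 43% in these data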;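 note: modified DeaD lifespan yeast strain shifted to restrictive glucose medium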); conditions: OD615, 48 h, at 10 µM, hits give high values
Outline: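 System: Engineered S. cerevisiae DeaD strain | Buffer or medium: Glucose-based CSMM-D restrictive medium | Schedule: 4 h pre-incubation, 48 h exposure at 30 °C | Technique: Optical density at 615 nm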

[3] = viability gain of MRP-1-high H69AR cells under doxorubicin, pilot screen, MRP-1 activator project, CellTiter-Glo, duplicate (AID 807;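 active = viability increase at or above a cutoff of the median across tested compounds plus 3 SD, cut at about 8.5% in these data, passing the limit was not always enough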;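 note: compound pretreatment 18-22 h then 72 h combined with doxorubicin; 0% = doxorubicin alone and 100% = vehicle without doxorubicin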); conditions: H69AR viability with doxorubicin, CellTiter-Glo luminescence; at 10 µM; hits give high values
[4] = growth suppression of beta-catenin knockout HCT116, pilot screen, human colon tumor cells (AID 823;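 active = cell viability at or below a set limit in both duplicate runs, the limit being the all-compound median minus 4 SD, cut at about 23% in these data, passing the limit was not always enough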;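 note: 0% = wells killed by 20 µM Hyamine and 100% = untreated DMSO cell wells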); conditions: CellTiter-Glo, 60 h, at 10 µM, hits give low values
[5] = growth suppression of PTEN-deleted HCT116, pilot screen, cell-based, HCT116 clonal line, CellTiter-Glo (AID 824;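 active = viability at or below 27.92% in each of two runs, the all-compound median minus 4 SD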;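 note: 0% = 20 µM Hyamine control and 100% = vehicle cell control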); conditions: 60 h, at 10 µM, hits give low values
[6] = inhibitors of the yeast RAM network, pilot screen, dse1pr::URA3 reporter, 5-FOA selection (AID 869;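 active = inhibition over a set limit, the all-compound mean plus 3 SD, in both replicate runs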;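 note: 0% = DMSO wells with no growth and 100% = 10 µM 1-NA-PP1 with full growth; RAM network block rescues cells from 5-FOA so hits raise OD615 growth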); conditions: S. cerevisiae dse1pr::URA3 5-FOA growth, OD615, 2 d; at 10 µM; hits give high values; strain carries analog-sensitive mutant Cbk1 kinase
[7] = RAM signaling pathway blockade in yeast – S. cerevisiae, Pdr1DBD-CYC8 efflux-inhibited sensitized strain, primary screen (AID 1298);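 note: 0% = DMSO untreated cells without growth and 100% = 10 µM 1-NA-PP1 full growth; higher means more yeast growth rescued from 5-FOA killing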; conditions: S. cerevisiae cbk1-as DSE1-URA3 strain, 5-FOA growth OD615, 2 d; at 50 µM; hits give high values

Cn1cccc1Cc1nnc(SCC(=O)NC2CCCC2)n1-c1ccc(F)cc1
inactive: growth inhibition [1] 1.76% | growth inhibition [2] 6.74% | viability increase [3] -2.12% | viability [4] 104% | viability [5] 96.7% | inhibition [6] 0.675% | RAM network inhibition [7] 3.25%

CCNC(=O)c1c(C)nc2ccccn12
inactive: growth inhibition [1] 3.27% | growth inhibition [2] -7.95% | viability increase [3] -3.03% | viability [4] 101% | viability [5] 91% | inhibition [6] -0.1% | RAM network inhibition [7] 0.67%

CCC/C(O)=C1\C(=O)CC(C)(C)CC1=Nc1ccccc1OC
inactive: growth inhibition [1] -18.3% | growth inhibition [2] -21.1% | viability increase [3] -2.83% | viability [4] 87.6% | viability [5] 87% | inhibition [6] 3.95% | RAM network inhibition [7] 9.85%

COc1ccc(C)cc1NC(=O)CN(c1ccc(F)cc1)S(C)(=O)=O
inactive: growth inhibition [1] -20.5% | growth inhibition [2] -18.5% | viability increase [3] -1.76% | viability [4] 92.4% | viability [5] 103% | inhibition [6] 1.31% | RAM network inhibition [7] 4.09%

CCCN(CCC)CCCNC(=O)c1cc2c(=O)n(C)c3ccccc3c2n1C
inactive: growth inhibition [1] -3.03% | growth inhibition [2] -4.35% | viability increase [3] -6.97% | viability [4] 72.5% | viability [5] 77.1% | inhibition [6] 1.22% | RAM network inhibition [7] 3.47%

COc1ccc(C)cc1S(=O)(=O)N1CCN(S(=O)(=O)c2cc(C)ccc2OC)C(C)C1 (stereo not given)
inactive: growth inhibition [1] -8.75% | growth inhibition [2] -8.42% | viability increase [3] -3.35% | viability [4] 88.7% | viability [5] 85.6% | inhibition [6] 2.99% | RAM network inhibition [7] 2.61%

COC(=O)c1c(N)sc(C(C)=O)c1C
inactive: growth inhibition [1] -7.62% | growth inhibition [2] -6.67% | viability increase [3] -2.35% | viability [4] 98.4% | viability [5] 94.8% | inhibition [6] 1.72% | RAM network inhibition [7] 5.34%

O=C(c1oc(=O)c2ccccc2c1-c1ccccc1)N1CCN(C2CCCCC2)CC1
inactive: growth inhibition [1] -7.33% | growth inhibition [2] -0.045% | viability increase [3] -1.86% | viability [4] 95.5% | viability [5] 97.4% | inhibition [6] 1.16% | RAM network inhibition [7] 6.22%

CC(=O)Oc1ccc(N2C(=O)CC(N3CCOCC3)C2=O)cc1 (stereo not given)
inactive: growth inhibition [1] 2.42% | growth inhibition [2] 15% | viability increase [3] -0.57% | viability [4] 103% | viability [5] 99.9% | inhibition [6] 0.405% | RAM network inhibition [7] 0.46%

CCC/C(O)=C1\C(=O)CC(C)(C)CC1=NCCO
inactive: growth inhibition [1] 1.41% | growth inhibition [2] 11.1% | viability increase [3] -0.35% | viability [4] 91.9% | viability [5] 98.6% | inhibition [6] 2.65% | RAM network inhibition [7] 3.31%

Cc1cc(Nc2cccc(C)c2C)n2ncnc2n1
inactive: growth inhibition [1] -5.19% | growth inhibition [2] -1.32% | viability increase [3] -0.81% | viability [4] 95.1% | viability [5] 94.3% | inhibition [6] -0.155% | RAM network inhibition [7] -1.31%

COc1ccc(NC(=O)Nc2cccc(C)n2)cc1
inactive: growth inhibition [1] 6.65% | growth inhibition [2] 21.5% | viability increase [3] -1.44% | viability [4] 100% | viability [5] 88.4% | inhibition [6] 0.5% | RAM network inhibition [7] 3.92%

COc1ccc(N(CC(=O)N2CC=C(c3ccccc3)CC2)S(=O)(=O)c2c(C)noc2C)cc1
inactive: growth inhibition [1] -3.14% | growth inhibition [2] 1.52% | viability increase [3] -4.79% | viability [4] 98.1% | viability [5] 97.2% | inhibition [6] 1.41% | RAM network inhibition [7] 2.09%

CCOc1ccccc1NC(=O)CN(c1cc(C)cc(C)c1)S(=O)(=O)c1c(C)noc1C
inactive: growth inhibition [1] -22.6% | growth inhibition [2] -12.1% | viability increase [3] -1.39% | viability [4] 106% | viability [5] 95.1% | inhibition [6] 1.51% | RAM network inhibition [7] 1.81%

CC1CCN(C(=O)C(Cc2ccccc2)NS(=O)(=O)c2ccc3c(c2)oc(=O)n3C)CC1 (stereo not given)
inactive: growth inhibition [1] -12.5% | growth inhibition [2] -17.6% | viability increase [3] -1.4% | viability [4] 104% | viability [5] 94.1% | inhibition [6] 1.85% | RAM network inhibition [7] 8.04%

Cc1onc(-c2ccccc2)c1C(=O)Nc1nnc(N2CCCCCC2)s1
inactive: growth inhibition [1] -15.2% | growth inhibition [2] -12% | viability increase [3] 2% | viability [4] 101% | viability [5] 87.5% | inhibition [6] 1.23% | RAM network inhibition [7] 3.72%

COc1ccc(-n2c3c(cc(C(=O)Nc4ccc5c(c4)C(=O)NC5=O)c2=O)C(=O)CCC3)cc1
inactive: growth inhibition [1] -7.19% | growth inhibition [2] -10.4% | viability increase [3] 0.08% | viability [4] 102% | viability [5] 102% | inhibition [6] 1.77% | RAM network inhibition [7] 3.06%

O=S(=O)(c1ccc(Br)cc1)N1CCN(c2cc(-c3ccccc3)nc3ncnn23)CC1
inactive: growth inhibition [1] -4.71% | growth inhibition [2] -15.6% | viability increase [3] -5.82% | viability [4] 61.9% | viability [5] 71.9% | inhibition [6] 2.37% | RAM network inhibition [7] 2.33%

CC(C)CCn1c(SCC(N)=O)nc2c1c(=O)n(C)c(=O)n2C
inactive: growth inhibition [1] -11.8% | growth inhibition [2] -14.9% | viability increase [3] 0.12% | viability [4] 103% | viability [5] 102% | inhibition [6] -0.76% | RAM network inhibition [7] 2%

CC(C)NC(=O)c1ccc(CS(=O)(=O)c2ccc(Br)cc2)o1
inactive: growth inhibition [1] 4.63% | growth inhibition [2] 3.97% | viability increase [3] -1.73% | viability [4] 87.1% | viability [5] 95.1% | inhibition [6] 1.95% | RAM network inhibition [7] 4.82%

O=C(NCc1ccco1)C1CCN(c2nc3ccccc3n2Cc2ccc(F)cc2)CC1
inactive: growth inhibition [1] -6.36% | growth inhibition [2] -0.175% | viability increase [3] -5.61% | viability [4] 78.1% | viability [5] 73.9% | inhibition [6] 0.41% | RAM network inhibition [7] 7.12%

CCSCCOC(=O)C1=C(C)NC(=O)NC1c1cc(OC)ccc1OC (stereo not given)
inactive: growth inhibition [1] -4.26% | growth inhibition [2] 4.14% | viability increase [3] -1.14% | viability [4] 86.9% | viability [5] 90.8% | inhibition [6] 1.79% | RAM network inhibition [7] 2.39%

Cc1ccccc1OCc1nc(-c2ccc(-n3cccc3)cc2)no1
inactive: growth inhibition [1] -22.8% | growth inhibition [2] -18.9% | viability increase [3] -0.53% | viability [4] 81.3% | viability [5] 84% | inhibition [6] 2% | RAM network inhibition [7] 5.61%

COc1cccc(C2CC(=O)N3CN(c4cccc(Cl)c4C)CSC3=C2C#N)c1OC (stereo not given)
inactive: growth inhibition [1] 5.33% | growth inhibition [2] 19.4% | viability increase [3] -4.11% | viability [4] 73.2% | viability [5] 63.9% | inhibition [6] 3.38% | RAM network inhibition [7] 7.39%

CCOC(=O)N1CCC(NC(=O)CN2C(=O)CSc3nc(C)cc(C)c32)CC1
inactive: growth inhibition [1] -8.91% | growth inhibition [2] 6.29% | viability increase [3] -0.46% | viability [4] 109% | viability [5] 97.7% | inhibition [6] -0.65% | RAM network inhibition [7] 0.43%

O=S(=O)(CCc1nnc(-c2ccccc2)o1)c1ccc2ccccc2c1
inactive: growth inhibition [1] -16.3% | growth inhibition [2] -6.19% | viability increase [3] -1.86% | viability [4] 89.8% | viability [5] 91.8% | inhibition [6] 1.96% | RAM network inhibition [7] 10.4%

COc1ccc(N(CC(=O)NCc2cccs2)S(=O)(=O)c2cccnc2)cc1
inactive: growth inhibition [1] 5.41% | growth inhibition [2] 4.48% | viability increase [3] -0.05% | viability [4] 107% | viability [5] 106% | inhibition [6] 0.045% | RAM network inhibition [7] 7.1%

CCC(=O)c1ccc(OCC(=O)Nc2nn3cnnc3s2)cc1
inactive: growth inhibition [1] -2.54% | growth inhibition [2] 8.22% | viability increase [3] 1% | viability [4] 104% | viability [5] 102% | inhibition [6] 1.27% | RAM network inhibition [7] 6.32%

CC(C)NS(=O)(=O)c1ccc(CCC(=O)NCc2ccco2)cc1
inactive: growth inhibition [1] -15.3% | growth inhibition [2] -22.4% | viability increase [3] -3.3% | viability [4] 93.1% | viability [5] 97% | inhibition [6] 1.55% | RAM network inhibition [7] -0.53%

CCCc1nnc(SCC(=O)O)n1/N=C/c1ccc2c(c1)OCO2
inactive: growth inhibition [1] 8.88% | growth inhibition [2] 34.1% | viability increase [3] -2.31% | viability [4] 102% | viability [5] 101% | inhibition [6] 0.54% | RAM network inhibition [7] 0.41%

Cc1cc(C)c(C#N)c(SCC(=O)c2cccs2)n1
inactive: growth inhibition [1] -9.34% | growth inhibition [2] 1.01% | viability increase [3] -4.41% | viability [4] 78% | viability [5] 84.8% | inhibition [6] 1.6% | RAM network inhibition [7] 0.97%

COc1ccccc1NC(=O)Cn1c(=O)n2nc(C)nc2c2ccccc21
inactive: growth inhibition [1] -11% | growth inhibition [2] -16.9% | viability increase [3] -4.08% | viability [4] 102% | viability [5] 90.3% | inhibition [6] 1.47% | RAM network inhibition [7] 2.31%

Cc1ccc(O)c(C2=NOC(O)(C(F)(F)C(F)F)C2)c1 (stereo not given)
inactive: growth inhibition [1] -0.995% | growth inhibition [2] 9.35% | viability increase [3] -5.27% | viability [4] 93.4% | viability [5] 92.9% | inhibition [6] 0.72% | RAM network inhibition [7] 5.23%

CCOC(=O)C(C)Sc1nnc(Cc2cc(=O)[nH]c(=O)[nH]2)n1-c1cccc(OC)c1 (stereo not given)
inactive: growth inhibition [1] -8.94% | growth inhibition [2] -10% | viability increase [3] 0.04% | viability [4] 101% | viability [5] 96.9% | inhibition [6] 0.395% | RAM network inhibition [7] -1.47%

Cc1cccc(C)c1Nc1nc2ccccc2o1
inactive: growth inhibition [1] -7.32% | growth inhibition [2] 11.5% | viability increase [3] -0.76% | viability [4] 93.3% | viability [5] 94.3% | inhibition [6] 1.97% | RAM network inhibition [7] -0.32%
